Experimental data from ChEMBL document CHEMBL2069305, “Discovery and optimization of a series of liver X receptor antagonists” (Bioorg Med Chem Lett, 2012).
Values belong to the molecule of their own block, whether it stands above or below them.

Tests used:
[1] = system: HEK293; test: Cytotoxicity against human HEK293 cells; assay type: cell-based
[2] = target: T1, Oxysterols receptor LXR-beta (Homo sapiens, UniProt P55055); test: Displacement of [3H]N-(4-(1,1,1,3,3,3-hexafluoro-2-hydroxypropan-2-yl)phenyl)-N-methylbenzenesulfonamide from GST-tagged LXRbeta ligand binding domain after 1 hr by scintillation proximity assay
T1 sequence (P55055 whole entry): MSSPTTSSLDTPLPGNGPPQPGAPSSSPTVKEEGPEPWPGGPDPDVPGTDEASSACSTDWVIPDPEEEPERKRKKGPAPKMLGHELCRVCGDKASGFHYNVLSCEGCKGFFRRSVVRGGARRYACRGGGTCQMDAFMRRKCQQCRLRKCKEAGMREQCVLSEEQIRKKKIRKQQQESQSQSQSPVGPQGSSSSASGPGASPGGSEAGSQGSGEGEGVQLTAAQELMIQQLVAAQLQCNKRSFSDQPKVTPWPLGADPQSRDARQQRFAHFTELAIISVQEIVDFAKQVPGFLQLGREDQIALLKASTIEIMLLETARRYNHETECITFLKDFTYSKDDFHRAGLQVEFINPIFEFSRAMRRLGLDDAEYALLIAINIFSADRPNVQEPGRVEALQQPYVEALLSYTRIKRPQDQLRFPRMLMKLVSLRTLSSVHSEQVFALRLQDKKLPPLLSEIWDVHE

[3] = Clearance in Sprague-Dawley rat at 0.5 mg/kg, iv; assay type: ADME, organism-based; design: dose 0.5 mg/kg, route intravenous; conditions: in vivo
Summary of the method: (§1)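 Single intravenous dose of 0.5 mg/kg in rats; three animals per study.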

[4] = Mean residence time in Sprague-Dawley rat at 0.5 mg/kg, iv; assay type: ADME, organism-based; design: dose 0.5 mg/kg, route intravenous; conditions: in vivo; summary of the method: as §1
[5] = Volume of distribution at steady state in Sprague-Dawley rat at 0.5 mg/kg, iv; assay type: ADME, organism-based; design: dose 0.5 mg/kg, route intravenous; conditions: in vivo, read-out: Vdss; summary of the method: as §1
[6] = Oral bioavailability in Sprague-Dawley rat at 5 mg/kg; assay type: ADME, organism-based; conditions: in vivo
Summary of the method: (§2)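 Male Sprague–Dawley rats given a single oral dose of 5 mg/kg; three animals per study.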

[7] = AUC in Sprague-Dawley rat at 5 mg/kg, po; assay type: ADME, organism-based; design: dose 5 mg/kg, route oral; conditions: plasma; summary of the method: as §2
[8] = Metabolic stability in rat liver microsomes assessed as compound remaining at 1 uM after 30 mins; assay type: ADME, Microsome; conditions: read-out: Stability
[9] = AUC in Sprague-Dawley rat at 0.5 mg/kg, iv; assay type: ADME, organism-based; design: dose 0.5 mg/kg, route intravenous; conditions: plasma; summary of the method: as §1
[10] = system: Liver microsomes; test: Drug metabolism in rat liver microsomes assessed as isobutyl-hydroxylation; assay type: ADME, Microsome
[11] = system: Liver microsomes; test: Drug metabolism in rat liver microsomes assessed as oxidative cleavage of isobutyl group; assay type: ADME, Microsome
[12] = target: T1, Oxysterols receptor LXR-beta; test: Antagonist activity at LXRbeta ligand binding domain expressed in HEK293 cells coexpressing GAL4 assessed as decrease in […]N-(4-(1,1,1,3,3,3-hexafluoro-2-hydroxypropan-2-yl)phenyl)-N-methylbenzenesulfonamide-induced activity after 20 hrs by luciferase reporter gene assay; assay type: cell-based

SMILES: CC(C)CN(c1ccc(C(O)(C#Cc2ccc(S(C)(=O)=O)cc2)C(F)(F)F)cc1)S(=O)(=O)c1cccc(C#N)c1 (stereo unspecified)
- Activity [1]: Non-toxic

- IC50 [2]: > 30 µM
SMILES: CC(C)CC#CC(O)(c1ccc(N(C)S(=O)(=O)c2ccccc2)cc1)C(F)(F)F (stereo unspecified)

- IC50 [2]: > 10 µM
SMILES: CN(c1ccc(C(O)(c2nnn[nH]2)C(F)(F)F)cc1)S(=O)(=O)c1ccccc1 (stereo unspecified)

- clearance [3]: 18.3 mL/min/kg
- MRT [4]: 2.2 h
- Vd [5]: 2.3 L/kg
- bioavailability [6]: 31%
- AUC [7]: 1380 ng·h/mL
- remaining at 0.5 h, 1 µM [8]: > 95%
SMILES: CS(=O)(=O)c1ccc(C#CC(O)(c2ccc(N(CC3CC3)S(=O)(=O)c3ccccc3)cc2)C(F)(F)F)cc1 (stereo unspecified)

- IC50 [2]: > 10 µM
SMILES: CN(c1ccc(C(O)(c2nnc[nH]2)C(F)(F)F)cc1)S(=O)(=O)c1ccccc1 (stereo unspecified)

- IC50 [2]: > 10 µM
SMILES: CN(c1ccc(C(C)(O)C(F)(F)F)cc1)S(=O)(=O)c1ccccc1 (stereo unspecified)

- remaining at 0.5 h, 1 µM [8]: 36%
SMILES: CC(C)(C)CN(c1ccc(C(O)(C#Cc2ccc(S(C)(=O)=O)cc2)C(F)(F)F)cc1)S(=O)(=O)c1ccccc1 (stereo unspecified)

- remaining at 0.5 h, 1 µM [8]: 85%
SMILES: CS(=O)(=O)c1ccc(C#CC(O)(c2ccc(N(CC(F)(F)F)S(=O)(=O)c3ccccc3)cc2)C(F)(F)F)cc1 (stereo unspecified)

- remaining at 0.5 h, 1 µM [8]: < 5%
SMILES: CS(=O)(=O)c1ccc(C#CC(O)(c2ccc(N(CC3CCCC3)S(=O)(=O)c3ccccc3)cc2)C(F)(F)F)cc1 (stereo unspecified)

- remaining at 0.5 h, 1 µM [8]: 42%
SMILES: CS(=O)(=O)c1ccc(C#CC(O)(c2ccc(N(CCC(F)(F)F)S(=O)(=O)c3ccccc3)cc2)C(F)(F)F)cc1 (stereo unspecified)

- IC50 [2]: > 10 µM
SMILES: CN(c1ccc(C(O)C(F)(F)F)cc1)S(=O)(=O)c1ccccc1 (stereo unspecified)

- clearance [3]: 80 mL/min/kg
- MRT [4]: 1.3 h
- Vd [5]: 4.4 L/kg
- AUC [9]: 102 ng·h/mL
- Drug metabolism [10]: Active
- Drug metabolism [11]: Active
- bioavailability [6]: 9%
- AUC [7]: 86 ng·h/mL
- remaining at 0.5 h, 1 µM [8]: < 5%
SMILES: CC(C)CN(c1ccc(C(O)(C#Cc2ccc(S(C)(=O)=O)cc2)C(F)(F)F)cc1)S(=O)(=O)c1ccccc1 (stereo unspecified)
- Activity [1]: Non-toxic

- IC50 [2]: > 10 µM
SMILES: CN(c1ccc(C(O)(Cc2ccccc2)C(F)(F)F)cc1)S(=O)(=O)c1ccccc1 (stereo unspecified)

- remaining at 0.5 h, 1 µM [8]: < 5%
SMILES: CS(=O)(=O)c1ccc(C#CC(O)(c2ccc(N(CC3CCC3)S(=O)(=O)c3ccccc3)cc2)C(F)(F)F)cc1 (stereo unspecified)

- IC50 [2]: > 10 µM
- IC50 [12]: > 10 µM
SMILES: CC(C)CN(c1ccc(C(O)(C#Cc2ccc(S(=O)(=O)c3ccccc3)cc2)C(F)(F)F)cc1)S(=O)(=O)c1cccc(C#N)c1 (stereo unspecified)

- IC50 [2]: > 10 µM
SMILES: CN(c1ccc(C(O)(c2ncc[nH]2)C(F)(F)F)cc1)S(=O)(=O)c1ccccc1 (stereo unspecified)
